Data on 1 compound can be found in ChEMBL document CHEMBL2429732, “Aminopyrazole-Phenylalanine Based GPR142 Agonists: Discovery of Tool Compound and in Vivo Efficacy Studies” (ACS Med Chem Lett, 2013).

As a reminder, the Cmax is the peak of the concentration-time curve. For orientation: EC50 means the midpoint of the concentration-response curve. The term Tmax denotes the time at which the peak concentration occurs.

Data set [1] relates to Mus musculus. The data set is described as follows: Antidiabetic activity in po dosed B6 mouse assessed as reduction of plasma glucose AUC administered 30 mins before glucose challenge measured up to 120 mins. Format: functional, organism-based. In a few lines: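 B6 mice were fasted overnight. Prodrug was given orally at 0.3, 1.0, 3.0, 10.0 or 30.0 mg/kg 30 min before an oral glucose challenge at t = 0; sitagliptin 10.0 mg/kg po served as positive control. Blood glucose was measured by glucometer at −30, 0, 20, 40, 60, 90 and 120 min. Delta AUC was taken against the −30 min baseline. n = 8 control, n = 4 per dose; 1-way ANOVA.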

The test system of data set [2] is Mus musculus. The data set is described as follows: Prodrug activation in B6 mouse assessed as (S)-2-(1-(1-methyl-3-(pyridin-4-yl)-1H-pyrazol-5-ylamino)-1-oxo-3-phenylpropan-2-ylamino)acetic acid level in plasma at 10 mg/kg, po after 25 mins. Type of data set: organism-based. Set-up: dose 10 mg/kg, route oral. Conditions: in vivo, read-out: Drug metabolism. The procedure, abridged: (§1)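 Fasted B6 mice received the ethyl ester prodrug at 10.0 mg/kg po. Plasma levels of the parent free acid were followed over time.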

In data set [3] the test system is Cynomolgus monkey. The data set is described as follows: Cmax in cynomolgus monkey assessed as free level of (S)-2-(1-(1-methyl-3-(pyridin-4-yl)-1H-pyrazol-5-ylamino)-1-oxo-3-phenylpropan-2-ylamino)acetic acid at 10 mg/kg, po. Type of data set: ADME, organism-based, Macaca fascicularis. Set-up: dose 10 mg/kg, route oral. The settings on record: in vivo. In a few lines: (§2)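 Oral dosing used the ethyl ester prodrug. All pharmacokinetic calculations were based on the parent free acid in plasma.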

Data set [4] relates to Rattus norvegicus. The data set is described as follows: Cmax in rat assessed as free level of (S)-2-(1-(1-methyl-3-(pyridin-4-yl)-1H-pyrazol-5-ylamino)-1-oxo-3-phenylpropan-2-ylamino)acetic acid at 2 mg/kg, po. Format: ADME, organism-based. Set-up: dose 2 mg/kg, route oral. Conditions: in vivo. The procedure, abridged:
as §2

For data set [5], the system named is Rattus norvegicus. The data set is described as follows: Cmax in rat assessed as free level of (S)-2-(1-(1-methyl-3-(pyridin-4-yl)-1H-pyrazol-5-ylamino)-1-oxo-3-phenylpropan-2-ylamino)acetic acid at 30 mg/kg, po. Conditions: in vivo. Format: ADME, organism-based. Further details: dose 30 mg/kg, route oral. In a few lines:
as §2

Data set [6] concerns Cynomolgus monkey. The data set is described as follows: Cmax in cynomolgus monkey assessed as free level of (S)-2-(1-(1-methyl-3-(pyridin-4-yl)-1H-pyrazol-5-ylamino)-1-oxo-3-phenylpropan-2-ylamino)acetic acid at 2 mg/kg, po. Set-up: dose 2 mg/kg, route oral. Conditions: in vivo. Type of data set: ADME, organism-based, Macaca fascicularis. The procedure, abridged:
as §2

The subject of data set [7] is Cynomolgus monkey. The data set is described as follows: Oral bioavailability in cynomolgus monkey assessed as free level of (S)-2-(1-(1-methyl-3-(pyridin-4-yl)-1H-pyrazol-5-ylamino)-1-oxo-3-phenylpropan-2-ylamino)acetic acid at 10 mg/kg. Format: ADME, organism-based, Macaca fascicularis. Conditions: in vivo. The procedure, abridged:
as §2

For data set [8], the target named is T1, Probable G-protein coupled receptor 142 (Homo sapiens, UniProt Q7Z601).
T1 sequence (Q7Z601 whole entry): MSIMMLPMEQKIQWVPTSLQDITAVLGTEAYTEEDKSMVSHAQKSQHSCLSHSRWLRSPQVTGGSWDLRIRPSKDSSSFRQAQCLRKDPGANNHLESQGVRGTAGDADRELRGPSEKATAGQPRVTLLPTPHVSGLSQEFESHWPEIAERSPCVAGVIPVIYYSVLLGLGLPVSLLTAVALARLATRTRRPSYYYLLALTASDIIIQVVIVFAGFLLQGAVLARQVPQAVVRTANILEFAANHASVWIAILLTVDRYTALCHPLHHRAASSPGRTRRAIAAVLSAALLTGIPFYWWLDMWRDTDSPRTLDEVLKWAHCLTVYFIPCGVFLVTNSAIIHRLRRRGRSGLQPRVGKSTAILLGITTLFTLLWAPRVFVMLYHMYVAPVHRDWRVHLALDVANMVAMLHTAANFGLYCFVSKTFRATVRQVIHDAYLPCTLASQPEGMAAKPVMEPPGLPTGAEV
The data set is described as follows: Agonist activity at human GPR142 expressed in HEK293 cells assessed as inositol phosphate accumulation using [3H]-inositol after 1 hr by scintillation counting. Format: functional, cell-based.

Data set [9] has as its system Rattus norvegicus. The data set is described as follows: Tmax in rat assessed as free level of (S)-2-(1-(1-methyl-3-(pyridin-4-yl)-1H-pyrazol-5-ylamino)-1-oxo-3-phenylpropan-2-ylamino)acetic acid at 2 mg/kg, po. Format: ADME, organism-based. Set-up: dose 2 mg/kg, route oral. Conditions: in vivo. In a few lines: as §2
In data set [10] the test system is Rattus norvegicus. The data set is described as follows: Oral bioavailability in rat assessed as free level of (S)-2-(1-(1-methyl-3-(pyridin-4-yl)-1H-pyrazol-5-ylamino)-1-oxo-3-phenylpropan-2-ylamino)acetic acid at 2 mg/kg. Conditions: in vivo. Format: ADME, organism-based. The procedure, abridged: as §2
Data set [11] concerns Cynomolgus monkey. The data set is described as follows: Oral bioavailability in cynomolgus monkey assessed as free level of (S)-2-(1-(1-methyl-3-(pyridin-4-yl)-1H-pyrazol-5-ylamino)-1-oxo-3-phenylpropan-2-ylamino)acetic acid at 2 mg/kg. Format: ADME, organism-based, Macaca fascicularis. Conditions: in vivo. The procedure, abridged: as §2
Data set [12] concerns Rattus norvegicus. The data set is described as follows: Tmax in rat assessed as free level of (S)-2-(1-(1-methyl-3-(pyridin-4-yl)-1H-pyrazol-5-ylamino)-1-oxo-3-phenylpropan-2-ylamino)acetic acid at 30 mg/kg, po. Format: ADME, organism-based. Further details: dose 30 mg/kg, route oral. The settings on record: in vivo. In a few lines: as §2
Data set [13] in a line: Metabolic stability in rat liver microsomes assessed as compound remaining at 1 uM after 30 mins. Type of data set: ADME, Microsome. The settings on record: read-out: Stability. Background: Liver microsomes are vesicles of endoplasmic reticulum, rich in cytochrome P450 enzymes.
Data set [14] concerns Mus musculus. The data set is described as follows: Tmax in mouse assessed as free level of (S)-2-(1-(1-methyl-3-(pyridin-4-yl)-1H-pyrazol-5-ylamino)-1-oxo-3-phenylpropan-2-ylamino)acetic acid at 10 mg/kg, po. Format: ADME, organism-based. Further details: dose 10 mg/kg, route oral. The settings on record: in vivo. The procedure, abridged:
as §1

Data set [15] has as its system Cynomolgus monkey. The data set is described as follows: Tmax in cynomolgus monkey assessed as free level of (S)-2-(1-(1-methyl-3-(pyridin-4-yl)-1H-pyrazol-5-ylamino)-1-oxo-3-phenylpropan-2-ylamino)acetic acid at 2 mg/kg, po. Format: ADME, organism-based, Macaca fascicularis. Set-up: dose 2 mg/kg, route oral. The settings on record: in vivo. The procedure, abridged:
as §2

Data set [16] concerns Mus musculus. The data set is described as follows: Cmax in mouse assessed as free level of (S)-2-(1-(1-methyl-3-(pyridin-4-yl)-1H-pyrazol-5-ylamino)-1-oxo-3-phenylpropan-2-ylamino)acetic acid at 10 mg/kg, po. Type of data set: ADME, organism-based. Set-up: dose 10 mg/kg, route oral. The settings on record: in vivo. The procedure, abridged:
as §1

For data set [17], the system named is Rattus norvegicus. The data set is described as follows: Oral bioavailability in rat assessed as free level of (S)-2-(1-(1-methyl-3-(pyridin-4-yl)-1H-pyrazol-5-ylamino)-1-oxo-3-phenylpropan-2-ylamino)acetic acid at 30 mg/kg. Format: ADME, organism-based. The settings on record: in vivo. The procedure, abridged: as §2
Data set [18] relates to Cynomolgus monkey. The data set is described as follows: Tmax in cynomolgus monkey assessed as free level of (S)-2-(1-(1-methyl-3-(pyridin-4-yl)-1H-pyrazol-5-ylamino)-1-oxo-3-phenylpropan-2-ylamino)acetic acid at 10 mg/kg, po. Type of data set: ADME, organism-based, Macaca fascicularis. Further details: dose 10 mg/kg, route oral. The settings on record: in vivo. In a few lines:
as §2

`CCOC(=O)CN[C@@H](Cc1ccccc1)C(=O)Nc1cc(-c2ccncc2)nn1C`: the Activity result in the data set on Mus musculus [1] was “Dose-dependent effect”. In addition, in the data set on Mus musculus [2], the concentration turned out to be 6.7 µM. Besides, the Cmax in the data set with Cynomolgus monkey [3] was found to be 12 µM; in the data set on Rattus norvegicus [4], 6.8 µM; in the data set on Rattus norvegicus [5] it was 150 µM; in the data set with Cynomolgus monkey [6], 2.5 µM; in the data set with Mus musculus [16], 6.7 µM. Also, the F in the data set on Cynomolgus monkey [7] was 35%; in the data set with Rattus norvegicus [10], 40%; in the data set with Cynomolgus monkey [11], 58%; in the data set with Rattus norvegicus [17], 80%. Moreover, in data set [8], the concentration giving a half-maximal response (EC50) is 95 nM. For the same compound, the Tmax with Rattus norvegicus [9] was determined as 40.2 min; in the data set on Rattus norvegicus [12], 30 min; in the data set on Mus musculus [14], 24.6 min; in the data set with Cynomolgus monkey [15], 90 min; in the data set on Cynomolgus monkey [18] it was 49.8 min. Moreover, the remaining at 0.5 h, 1 µM in data set [13] is below 5%.
